Experimental data published in ChEMBL document CHEMBL1153760, “Identification and structure-activity relationships of chromene-derived selective estrogen receptor modulators for treatment of postmenopausal symptoms” (J Med Chem, 2009).
pIC50: −log10 of the molar value. Calls of active or inactive are those of the source. The rule behind the calls is not given here.

Columns and labels:
Rattus norvegicus [1] = test: Metabolite Cmax in rats after 10 mg/kg JNJ-1968990 oral dose; type: ADME, organism-based; design: dose 10 mg/kg, route oral; details: in vivo
Summary of the method: (§1)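 Single-dose rat pharmacokinetics. IV dosing at 1-3 mg/kg as a solution in 10% β-cyclodextrin; oral gavage at 10 mg/kg as a uniform suspension in 0.5% methylcellulose. Blood (0.5 mL) collected into heparinized tubes by orbital sinus puncture after dosing. Plasma extracted into acetonitrile with an internal standard and analysed by LC-MS-MS against standards to obtain PK parameters.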

Rattus norvegicus [2] = test: Metabolic stability in rat assessed as (R)-5-[4-(2-Dimethylamino-ethoxy)-phenyl]-11,12-dihydro-5H-6,13-dioxa-benzo[3,4]cyclohepta[1,2-a]naphthalene-2,8-diol Tmax at 10 mg/kg, po administered as single dose by LC-MS/MS analysis; type: ADME, organism-based; design: dose 10 mg/kg, route oral; details: in vivo; summary of the method: as §1
Estrogen receptor [3] = target: T1, Estrogen receptor (Homo sapiens, UniProt P03372); test: Antagonist activity at estrogen receptor in human Ishikawa cells assessed as 17-beta-estradiol-induced alkaline phosphatase activity after 3 days by chemiluminescence assay; type: functional, cell-based
T1 sequence (P03372 whole entry): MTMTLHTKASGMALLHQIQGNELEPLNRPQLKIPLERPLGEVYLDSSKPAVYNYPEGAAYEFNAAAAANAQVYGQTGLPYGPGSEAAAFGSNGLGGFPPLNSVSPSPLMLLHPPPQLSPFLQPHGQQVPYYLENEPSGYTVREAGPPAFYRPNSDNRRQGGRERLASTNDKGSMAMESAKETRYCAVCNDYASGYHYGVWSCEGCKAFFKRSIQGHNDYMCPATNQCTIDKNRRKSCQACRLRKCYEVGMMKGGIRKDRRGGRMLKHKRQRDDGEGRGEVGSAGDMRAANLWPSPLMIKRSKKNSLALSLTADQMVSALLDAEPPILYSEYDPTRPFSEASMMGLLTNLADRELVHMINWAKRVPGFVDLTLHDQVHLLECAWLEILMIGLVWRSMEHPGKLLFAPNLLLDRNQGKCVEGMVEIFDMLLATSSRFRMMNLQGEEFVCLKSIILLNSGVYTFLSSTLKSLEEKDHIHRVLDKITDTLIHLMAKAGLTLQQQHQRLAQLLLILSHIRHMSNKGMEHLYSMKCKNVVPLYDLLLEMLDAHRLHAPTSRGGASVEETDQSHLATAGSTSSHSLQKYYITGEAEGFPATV

[4] = Tmax in rat at 10 mg/kg, po administered as single dose by LC-MS/MS analysis; type: ADME, organism-based; design: dose 10 mg/kg, route oral; details: in vivo; summary of the method: as §1
Rattus norvegicus [5] = test: Metabolite Cmax in rats after 10 mg/kg JNJ-26529152 oral dose; type: ADME, organism-based; design: dose 10 mg/kg, route oral; details: in vivo; summary of the method: as §1
Rattus norvegicus [6] = test: Metabolite Cmax in rats after 10 mg/kg JNJ-26529126 oral dose; type: ADME, organism-based; design: dose 10 mg/kg, route oral; details: in vivo; summary of the method: as §1
Estrogen receptor [7] = target: T1, Estrogen receptor; test: Displacement of radiolabeled estrogen from estrogen receptor alpha by scintillation counting
Rattus norvegicus [8] = test: Metabolite Cmax in rats after 2 mg/kg JNJ-1968990 intravenous dose; type: ADME, organism-based; design: dose 2 mg/kg, route intravenous; details: in vivo; summary of the method: as §1
Rattus norvegicus [9] = test: Decrease in bone resorption in ovariectomized rat assessed as decrease in urine deoxypyridinoline level at 0.1 mg/kg, po administered daily measured after 2 weeks; type: functional, organism-based; design: dose 0.1 mg/kg
Summary of the method: (§2)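 Adult (>6 months) female rats, housed singly on a casein-based diet, ovariectomized under sterile conditions and anesthesia; 6-14 per group. From 24 h after surgery, daily oral gavage of an aqueous suspension in 0.5% Methocel for 2 or 6 weeks. […] Urine deoxypyridinoline measured as bone-resorption marker.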

Rattus norvegicus [10] = species: Rattus norvegicus; test: animal or person; type: functional; details: Uterus, 72 h, route oral
Rattus norvegicus [11] = test: Increase in uterine weight in po dosed ovariectomized rat osteopenia model administered daily measured after 2 weeks; type: functional, organism-based
Estrogen receptor beta = Estrogen receptor beta (Homo sapiens, UniProt Q92731); test: Inhibition of fluormone ES2 binding to estrogen receptor beta after 1 hr by fluorescence polarization assay
[12] = Half life in rat at 10 mg/kg, po administered as single dose by LC-MS/MS analysis; type: ADME, organism-based; design: dose 10 mg/kg, route oral; details: in vivo; summary of the method: as §1
[13] = Oral bioavailability in rat at 10 mg/kg administered as single dose by LC-MS/MS analysis; type: ADME, organism-based; details: in vivo; summary of the method: as §1
[14] = AUC in rat at 10 mg/kg, po administered as single dose by LC-MS/MS analysis; type: ADME, organism-based; design: dose 10 mg/kg, route oral; details: plasma; summary of the method: as §1
[15] = Cmax in rats after 10 mg/kg oral dose; type: ADME, organism-based; design: dose 10 mg/kg, route oral; details: rat, in vivo; summary of the method: as §1
Rattus norvegicus [16] = test: Metabolic stability in rat assessed as (R)-5-[4-(2-Dimethylamino-ethoxy)-phenyl]-11,12-dihydro-5H-6,13-dioxa-benzo[3,4]cyclohepta[1,2-a]naphthalene-2,8-diol Tmax at 2 mg/kg, iv administered as single dose by LC-MS/MS analysis; type: ADME, organism-based; design: dose 2 mg/kg, route intravenous; details: in vivo; summary of the method: as §1
Rattus norvegicus [17] = test: Metabolic stability in rat assessed as 8-Methoxy-6R-(-)-[4-(2-piperidin-1-ylethoxy)phenyl]-11,12-dihydro-5H-6,13-dioxabenzo[3,4]cyclohepta-[1,2-a]naphthalen-2-ol Tmax at 2 mg/kg, iv administered as single dose by LC-MS/MS analysis; type: ADME, organism-based; design: dose 2 mg/kg, route intravenous; details: in vivo; summary of the method: as §1
Rattus norvegicus [18] = test: Estrogenic activity in ovariectomized rat assessed as minor increase in uterine epithelial thickness at 0.1 to 1 mg/kg, po administered daily measured after 6 week by immunohistochemical analysis; type: functional, organism-based
Rattus norvegicus [19] = test: Decrease in plasma cholesterol level in po dosed ovariectomized rat osteopenia model administered daily measured after 2 weeks; type: functional, organism-based
Rattus norvegicus [20] = test: Metabolic stability in rat assessed as 8-Methoxy-6R-(-)-[4-(2-piperidin-1-ylethoxy)phenyl]-11,12-dihydro-5H-6,13-dioxabenzo[3,4]cyclohepta-[1,2-a]naphthalen-2-ol Tmax at 10 mg/kg, po administered as single dose by LC-MS/MS analysis; type: ADME, organism-based; design: dose 10 mg/kg, route oral; details: in vivo; summary of the method: as §1
Rattus norvegicus [21] = test: Decrease in bone resorption in ovariectomized rat assessed as decrease in urine deoxypyridinoline level at 0.1 to 1 mg/kg, po administered daily measured after 2 weeks; type: functional, organism-based; summary of the method: as §2

Sequence of Estrogen receptor beta (Q92731 whole entry): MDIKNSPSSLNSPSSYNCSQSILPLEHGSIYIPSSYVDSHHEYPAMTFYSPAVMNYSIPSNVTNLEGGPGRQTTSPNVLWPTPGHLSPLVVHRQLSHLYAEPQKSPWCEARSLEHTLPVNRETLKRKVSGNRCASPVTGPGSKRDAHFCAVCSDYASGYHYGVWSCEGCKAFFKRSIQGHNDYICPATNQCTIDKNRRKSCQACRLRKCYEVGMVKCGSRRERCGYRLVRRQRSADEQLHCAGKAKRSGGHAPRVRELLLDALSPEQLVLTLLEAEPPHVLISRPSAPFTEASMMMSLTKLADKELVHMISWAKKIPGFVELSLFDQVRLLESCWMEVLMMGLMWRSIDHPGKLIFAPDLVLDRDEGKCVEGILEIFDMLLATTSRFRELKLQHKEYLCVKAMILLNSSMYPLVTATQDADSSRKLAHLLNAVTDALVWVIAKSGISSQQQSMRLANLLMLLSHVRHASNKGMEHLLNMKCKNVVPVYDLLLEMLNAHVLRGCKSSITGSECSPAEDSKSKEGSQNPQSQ

| SMILES | Cmax_metabolite (Rattus norvegicus [1]) | pIC50 (Estrogen receptor [3]) | Tmax [4] | pIC50 (Estrogen receptor [7]) | Cmax_metabolite (Rattus norvegicus [8]) | inhibition in vivo at 1 mg/kg (Rattus norvegicus [10]) | Activity (Rattus norvegicus [11]) | pIC50 (Estrogen receptor beta) | half-life [12] | bioavailability [13] | AUC [14] | Cmax [15] | further results |
| --- | --- | --- | --- | --- | --- | --- | --- | --- | --- | --- | --- | --- | --- |
| Oc1ccc2c(c1)O[C@H](c1ccc(OCCN3CCCCC3)cc1)C1=C2CCOc2cc(O)ccc21 | 3.9 ng/mL | 9.70 | 5 h | 8.96 | 1.6 ng/mL | 135% | inactive | 7.68 | 4.8 h | 11% | 1010 ng·h/mL | 91 ng/mL | Tmax (Rattus norvegicus [2]): 6 h; Cmax_metabolite (Rattus norvegicus [5]): 12 ng/mL; Cmax_metabolite (Rattus norvegicus [6]): 14 ng/mL; Activity (Rattus norvegicus [9]): Active; Tmax (Rattus norvegicus [16]): 8 h |
| COc1ccc2c(c1)O[C@H](c1ccc(OCCN3CCCCC3)cc1)C1=C2CCOc2cc(O)ccc21 | 33.3 ng/mL | 6.59 | 6 h | 8.05 | 7.6 ng/mL | 99% | inactive | 8.15 | 19.8 h | 58% | 6920 ng·h/mL | 219 ng/mL | Tmax (Rattus norvegicus [17]): 8 h; Activity (Rattus norvegicus [18]): Active; Activity (Rattus norvegicus [19]): Active; Tmax (Rattus norvegicus [20]): 6 h; Activity (Rattus norvegicus [21]): Active |
